{"source": "ChEMBL document CHEMBL1122071", "about": "“Avermectin acyl derivatives with anthelmintic activity” (1982)", "format_in_all_cases": "functional", "key": {"[1]": {"system": "Teladorsagia circumcincta", "assay": "Anthelmintic efficacy against adult Ostertagia circumcincta (O. c) in sheep at dose of 0.25 mg/kg administered orally; 0-19%", "in_short": "(§1)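 Lambs experimentally infected with mixed gastrointestinal nematodes (H. contortus, O. circumcincta, T. axei, T. colubriformis, C. oncophora, Oe. columbianum) were dosed orally, 1–3 sheep per dose. An untreated infected group of 6 was included, with worm burdens given as the geometric mean number of worms per lamb. Efficacy was scored against adult and, where listed, EL4 stages.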"}, "[2]": {"system": "Trichostrongylus colubriformis", "assay": "Minimal dose necessary to eliminate > 83% of Trichostrongylus colubriformis infection in gerbils"}, "Haemonchus contortus [3]": {"system": "Haemonchus contortus", "assay": "Anthelmintic efficacy against adult Haemonchus contortus (H.c) in sheep at dose of 0.25 mg/kg administered orally; 20-59%", "in_short": "as §1"}, "Trichostrongylus axei [4]": {"system": "Trichostrongylus axei", "assay": "Anthelmintic efficacy against Trichostrongylus axei (T.a) in sheep at dose of 0.25 mg/kg administered orally; 0-19%", "in_short": "as §1"}, "[5]": {"system": "Trichostrongylus colubriformis", "assay": "Anthelmintic efficacy against Trichostrongylus colubriformis (T.c) in sheep at dose of 0.25 mg/kg administered orally; 0-19%", "in_short": "as §1"}, "[6]": {"system": "Oesophagostomum columbianum", "assay": "Anthelmintic efficacy against Oseophagostomum columbianum (Oe. c) in sheep at dose of 0.25 mg/kg administered orally; 20-59%", "in_short": "as §1"}, "Cooperia oncophora [7]": {"system": "Cooperia oncophora", "assay": "Anthelmintic efficacy against adult Cooperia oncopphora (C.o) in sheep at dose of 0.25 mg/kg administered orally; 60-89%", "in_short": "as §1"}, "[8]": {"system": "Oesophagostomum columbianum", "assay": "Anthelmintic efficacy against Oseophagostomum columbianum (Oe. c) in sheep at dose of 0.25 mg/kg administered orally", "settings": "route oral", "in_short": "as §1"}, "Trichostrongylus axei [9]": {"system": "Trichostrongylus axei", "assay": "Anthelmintic efficacy against Trichostrongylus axei (T.a) in sheep at dose of 0.25 mg/kg administered orally", "settings": "route oral", "in_short": "as §1"}, "Cooperia oncophora [10]": {"system": "Cooperia oncophora", "assay": "Anthelmintic efficacy against adult Cooperia oncopphora (C.o) in sheep at dose of 0.25 mg/kg administered orally", "settings": "route oral", "in_short": "as §1"}, "[11]": {"system": "Trichostrongylus colubriformis", "assay": "Anthelmintic efficacy against Trichostrongylus colubriformis (T.c) in sheep at dose of 0.25 mg/kg administered orally", "settings": "route oral", "in_short": "as §1"}, "Haemonchus contortus [12]": {"system": "Haemonchus contortus", "assay": "Anthelmintic efficacy against adult Haemonchus contortus (H.c) in sheep at dose of 0.25 mg/kg administered orally", "settings": "route oral", "in_short": "as §1"}, "[13]": {"system": "Teladorsagia circumcincta", "assay": "Anthelmintic efficacy against adult Ostertagia circumcincta (O. c) in sheep at dose of 0.25 mg/kg administered orally", "settings": "route oral", "in_short": "as §1"}}}
{"compound": "CC[C@H](C)[C@H]1O[C@]2(CC(OC(C)=O)[C@@H]1C)C[C@@H]1C[C@@H](C/C=C(\\C)[C@@H](OC3CC(OC)C(OC4CC(OC)C(O)C(C)O4)C(C)O3)[C@@H](C)/C=C/C=C3\\CO[C@@H]4[C@H](OC)C(C)=C[C@@H](C(=O)O1)[C@]34O)O2", "note": "(some centres undefined)", "values": [{"measurement": "Efficacy", "setting": "[1]", "value": 0, "unit": "%"}, {"measurement": "Dose", "setting": "[2]", "value": 0.25, "unit": "mg/kg"}, {"measurement": "Efficacy", "setting": "Haemonchus contortus [3]", "value": 20, "unit": "%"}, {"measurement": "Efficacy", "setting": "Trichostrongylus axei [4]", "value": 0, "unit": "%"}, {"measurement": "Efficacy", "setting": "[5]", "value": 0, "unit": "%"}, {"measurement": "Efficacy", "setting": "[6]", "value": 20, "unit": "%"}, {"measurement": "Efficacy", "setting": "Cooperia oncophora [7]", "value": 60, "unit": "%"}]}
{"compound": "CCC(C)[C@H]1O[C@]2(CC(OC(C)=O)[C@@H]1C)C[C@@H]1C[C@@H](C/C=C(\\C)[C@@H](OC3CC(OC)C(OC4CC(OC)C(OC(C)=O)C(C)O4)C(C)O3)[C@@H](C)/C=C/C=C3\\COc4cc(C)cc(c43)C(=O)O1)O2", "note": "(some centres undefined)", "values": [{"measurement": "Dose", "setting": "[2]", "value": ">2.5", "unit": "mg/kg"}]}
{"compound": "CC[C@H](C)[C@H]1O[C@]2(C=C[C@@H]1C)C[C@@H]1C[C@@H](C/C=C(\\C)[C@@H](O[C@H]3C[C@@H](OC)[C@@H](O[C@H]4C[C@@H](OC)[C@@H](OC(N)=O)[C@H](C)O4)[C@H](C)O3)[C@@H](C)/C=C/C=C3\\CO[C@@H]4[C@H](O)C(C)=C[C@@H](C(=O)O1)[C@]34O)O2", "values": [{"measurement": "Dose", "setting": "[2]", "value": 0.025, "unit": "mg/kg"}]}
{"compound": "CC[C@H](C)[C@H]1O[C@]2(CC(O)[C@@H]1C)C[C@@H]1C[C@@H](C/C=C(\\C)[C@@H](OC3CC(OC)C(OC4CC(OC)C(OC(C)=O)C(C)O4)C(C)O3)[C@@H](C)/C=C/C=C3\\CO[C@@H]4[C@H](OC)C(C)=C[C@@H](C(=O)O1)[C@]34O)O2", "note": "(some centres undefined)", "values": [{"measurement": "Efficacy", "setting": "[8]", "value": ">90", "unit": "%"}, {"measurement": "Efficacy", "setting": "Trichostrongylus axei [9]", "value": ">90", "unit": "%"}, {"measurement": "Efficacy", "setting": "Cooperia oncophora [10]", "value": ">90", "unit": "%"}, {"measurement": "Dose", "setting": "[2]", "value": 0.06, "unit": "mg/kg"}, {"measurement": "Efficacy", "setting": "[11]", "value": ">90", "unit": "%"}, {"measurement": "Efficacy", "setting": "Haemonchus contortus [12]", "value": ">90", "unit": "%"}, {"measurement": "Efficacy", "setting": "[13]", "value": ">90", "unit": "%"}]}
{"compound": "CC[C@H](C)[C@H]1O[C@]2(C=C[C@@H]1C)C[C@@H]1C[C@@H](C/C=C(\\C)[C@@H](O[C@H]3C[C@@H](OC)[C@@H](O[C@H]4C[C@@H](OC)[C@@H](O[Si](C)(C)C(C)(C)C)[C@H](C)O4)[C@H](C)O3)[C@@H](C)/C=C/C=C3\\CO[C@@H]4[C@H](O[Si](C)(C)C(C)(C)C)C(C)=C[C@@H](C(=O)O1)[C@]34O)O2", "values": [{"measurement": "Dose", "setting": "[2]", "value": ">2.5", "unit": "mg/kg"}]}
{"compound": "CC[C@H](C)[C@H]1O[C@]2(C=C[C@@H]1C)C[C@@H]1C[C@@H](C/C=C(\\C)[C@@H](O[C@H]3C[C@@H](OC)[C@@H](O[C@H]4C[C@@H](OC)[C@@H](OC(=O)CNC(C)=O)[C@H](C)O4)[C@H](C)O3)[C@@H](C)/C=C/C=C3\\CO[C@@H]4[C@H](O)C(C)=C[C@@H](C(=O)O1)[C@]34O)O2", "values": [{"measurement": "Dose", "setting": "[2]", "value": 0.025, "unit": "mg/kg"}]}
{"compound": "CCCCCCCC(=O)O[C@H]1[C@H](C)O[C@@H](O[C@H]2[C@H](C)O[C@@H](O[C@@H]3/C(C)=C/C[C@@H]4C[C@@H](C[C@]5(C=C[C@H](C)[C@@H]([C@@H](C)CC)O5)O4)OC(=O)[C@@H]4C=C(C)[C@@H](O)[C@H]5OC/C(=C\\C=C\\[C@@H]3C)[C@]54O)C[C@H]2OC)C[C@H]1OC", "values": [{"measurement": "Dose", "setting": "[2]", "value": 0.125, "unit": "mg/kg"}]}
